The values that follow come from ChEMBL document CHEMBL3091309, “A CD4 mimic as an HIV entry inhibitor: pharmacokinetics” (Bioorg Med Chem, 2013).

Molecules are shown by their SMILES.

The nature of data set [1]: Half life in rhesus monkey at 13.4 mg/kg, iv by HPLC analysis. It counts as ADME, organism-based, Macaca mulatta. On the set-up: dose 13.4 mg/kg, route intravenous. To be noted: in vivo. In a few lines: (§1)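 Dosed by cephalic vein injection in 30 mL 0.1 M sodium phosphate buffer with NaCl, pH 7.4. Blood (3.0 mL) was drawn at 0, 0.5, 1, 2, 4 and 24 h. Plasma was separated and stored at -80°C, then MeOH-extracted. Supernatant was spiked with phenol internal standard (final 150 µg/mL) and filtered for HPLC, quantified against a peak-area-ratio calibration curve.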

Data set [2] can be described thus: Volume of distribution in rhesus monkey at 13.4 mg/kg, iv after 24 hrs by HPLC analysis. It counts as ADME, organism-based, Macaca mulatta. On the set-up: dose 13.4 mg/kg, route intravenous. To be noted: in vivo. In a few lines:
as §1

The nature of data set [3]: Initial plasma concentration in rhesus monkey at 13.4 mg/kg, iv. More on the design: dose 13.4 mg/kg, route intravenous. It counts as ADME, organism-based, Macaca mulatta. The procedure, abridged: as §1
Data set [4] in a line: Initial plasma concentration in Jcl:Sprague-Dawley rat at 14 mg/kg, iv by HPLC analysis. It counts as ADME, organism-based. More on the design: dose 14 mg/kg, route intravenous. The procedure, abridged:
(§2)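 Jcl:SD rats (6 weeks old) dosed iv via tail vein with 2.5 mg 2-HCl in 1.0 mL saline. Plasma sampled from 15 to 240 min and assayed by HPLC with phenol internal standard. Parameters derived from the plasma concentration–time course.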

For data set [5], the system named is Rattus norvegicus. Put plainly: Volume of distribution in Jcl:Sprague-Dawley rat at 14 mg/kg, iv by HPLC analysis. The data set is classed as ADME, organism-based. On the set-up: dose 14 mg/kg, route intravenous. To be noted: in vivo. The procedure, abridged: as §2
Data set [6] is described as follows: Half life in Jcl:Sprague-Dawley rat at 2.5 mg, iv by HPLC analysis. To be noted: in vivo.
A short description of data set [7]: Adsorption in rhesus monkey blood cells assessed as YYA-021 level at 1 mg/ml after 2 hrs by HPLC analysis. The data set is classed as ADME, cell-based, Macaca mulatta. In a few lines: (§3)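 Macaque whole blood (1.0 mL) spiked with 2-HCl in saline (5 mg/mL stock, 0.25 mL), incubated 37°C for 0, 1 or 2 h. Plasma and blood cells separated by centrifugation; cells brought to 1.0 mL with PBS, and an aliquot sonicated. In the re-addition arm, plasma was added to 1 h cells and incubated 1 h more. MeOH-extracted supernatants, phenol internal standard 600 µg/mL final, analyzed by HPLC.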

A short description of data set [8]: Adsorption in rhesus monkey blood cells assessed as YYA-021 level at 1 mg/ml after 1 hr followed by plasma addition by HPLC analysis. It counts as ADME, cell-based, Macaca mulatta. In a few lines:
as §3

Data set [9] deals with Plasma. The experiment in a line: Adsorption in rhesus monkey plasma assessed as YYA-021 level at 1 mg/ml preincubated for 1 hr followed by plasma addition measured after 1 hr by HPLC analysis. The data set is classed as ADME, cell-free, Macaca mulatta. In a few lines: as §3
The test system of data set [10] is Plasma. The experiment in a line: Adsorption in rhesus monkey plasma assessed as YYA-021 level at 1 mg/ml after 1 hr followed by plasma addition by HPLC analysis. The data set is classed as ADME, cell-free, Macaca mulatta. The procedure, abridged:
as §3

A short description of data set [11]: Adsorption in rhesus monkey blood cells assessed as YYA-021 level at 1 mg/ml after 1 hr by HPLC analysis. It counts as ADME, cell-based, Macaca mulatta. The procedure, abridged:
as §3

Data set [12] deals with Plasma. Put plainly: Adsorption in rhesus monkey plasma assessed as YYA-021 level at 1 mg/ml after 1 hr by HPLC analysis. The data set is classed as ADME, cell-free, Macaca mulatta. In a few lines: as §3
The nature of data set [13]: Adsorption in rhesus monkey blood cells assessed as YYA-021 level at 1 mg/ml measured immediately by HPLC analysis. The data set is classed as ADME, cell-based, Macaca mulatta. In a few lines:
as §3

For data set [14], the system named is Plasma. The experiment in a line: Plasma concentration in rhesus monkey at 13.4 mg/kg, iv measured immediately by HPLC analysis. It counts as ADME, organism-based, Macaca mulatta. To be noted: in vivo. On the set-up: dose 13.4 mg/kg, route intravenous. The procedure, abridged: (§4)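 Macaque given 70.6 mg 2-HCl in 30 mL 0.1 M sodium phosphate buffer with NaCl, pH 7.4, by cephalic vein injection. Blood (3.0 mL) taken at 0, 0.5, 1, 2, 4 and 24 h, and plasma stored at -80°C. Plasma extracted with MeOH and spiked with phenol (150 µg/mL final). Quantified by HPLC on a 20–35% CH3CN (0.1% TFA) gradient over 30 min.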

Data set [15] deals with Plasma. The experiment in a line: Adsorption in rhesus monkey plasma at 1 mg/ml preincubated for 1 hr followed by plasma addition measured after 1 hr by HPLC analysis. The data set is classed as ADME, cell-free, Macaca mulatta. In a few lines:
as §3

Data set [16] concerns Rattus norvegicus. The experiment in a line: Toxicity in iv dosed Jcl:Sprague-Dawley rat assessed as renal and hepatic dysfunction. The data set is classed as organism-based. To be noted: in vivo.
A short description of data set [17]: Adsorption in rhesus monkey blood cells at 1 mg/ml after 2 hrs by HPLC analysis. The data set is classed as ADME, cell-based, Macaca mulatta. The procedure, abridged:
as §3

The subject of data set [18] is Plasma. Put plainly: Adsorption in rhesus monkey plasma at 1 mg/ml after 2 hrs by HPLC analysis. It counts as ADME, cell-free, Macaca mulatta. The procedure, abridged:
as §3

A short description of data set [19]: Adsorption in rhesus monkey blood cells at 1 mg/ml after 1 hr followed by plasma addition by HPLC analysis. The data set is classed as ADME, cell-based, Macaca mulatta. The procedure, abridged: as §3
The test system of data set [20] is Plasma. Put plainly: Adsorption in rhesus monkey plasma at 1 mg/ml after 1 hr followed by plasma addition by HPLC analysis. The data set is classed as ADME, cell-free, Macaca mulatta. In a few lines: as §3
The nature of data set [21]: Adsorption in rhesus monkey blood cells at 1 mg/ml after 1 hr by HPLC analysis. It counts as ADME, cell-based, Macaca mulatta. In a few lines:
as §3

For data set [22], the system named is Plasma. The experiment in a line: Adsorption in rhesus monkey plasma at 1 mg/ml after 1 hr by HPLC analysis. The data set is classed as ADME, cell-free, Macaca mulatta. The procedure, abridged:
as §3

A short description of data set [23]: Adsorption in rhesus monkey blood cells at 1 mg/ml measured immediately by HPLC analysis. It counts as ADME, cell-based, Macaca mulatta. In a few lines:
as §3

The test system of data set [24] is Plasma. Put plainly: Adsorption in rhesus monkey plasma at 1 mg/ml measured immediately by HPLC analysis. The data set is classed as ADME, cell-free, Macaca mulatta. In a few lines: as §3
Data set [25] can be described thus: Plasma concentration in rhesus monkey at 13.4 mg/kg, iv after 24 hrs by HPLC analysis. The data set is classed as ADME, organism-based, Macaca mulatta. More on the design: dose 13.4 mg/kg, route intravenous. The procedure, abridged:
as §4

Data set [26] is described as follows: Plasma concentration in rhesus monkey at 13.4 mg/kg, iv after 4 hrs by HPLC analysis. It counts as ADME, organism-based, Macaca mulatta. More on the design: dose 13.4 mg/kg, route intravenous. The procedure, abridged: as §4
A short description of data set [27]: Plasma concentration in rhesus monkey at 13.4 mg/kg, iv after 1 hr by HPLC analysis. It counts as ADME, organism-based, Macaca mulatta. On the set-up: dose 13.4 mg/kg, route intravenous. In a few lines: as §4
A short description of data set [28]: Plasma concentration in rhesus monkey at 13.4 mg/kg, iv after 2 hrs by HPLC analysis. It counts as ADME, organism-based, Macaca mulatta. More on the design: dose 13.4 mg/kg, route intravenous. In a few lines:
as §4

Data set [29] is described as follows: Plasma concentration in rhesus monkey at 13.4 mg/kg, iv after 0.5 hrs by HPLC analysis. On the set-up: dose 13.4 mg/kg, route intravenous. It counts as ADME, organism-based, Macaca mulatta. In a few lines:
as §4

The test system of data set [30] is Rhesus monkey. The experiment in a line: Toxicity in iv dosed rhesus monkey. It counts as organism-based, Macaca mulatta. To be noted: in vivo.
Data set [31] concerns Rhesus monkey. Put plainly: Toxicity in rhesus monkey assessed as prolonged PR interval in bradycardia at 70.6 mg, iv. The data set is classed as organism-based, Macaca mulatta. To be noted: in vivo.
Data set [32] has as its system Rhesus monkey. Put plainly: Toxicity in rhesus monkey assessed as prolonged PR interval in electrocardiogram at 70.6 mg, iv. It counts as organism-based, Macaca mulatta. To be noted: in vivo.
For data set [33], the system named is Rhesus monkey. The experiment in a line: Toxicity in rhesus monkey assessed as mydriasis at 70.6 mg, iv. The data set is classed as organism-based, Macaca mulatta. To be noted: in vivo.
The nature of data set [34]: Plasma concentration in Jcl:Sprague-Dawley rat at 14 mg/kg, iv after 240 mins by HPLC analysis. The data set is classed as ADME, organism-based. More on the design: dose 14 mg/kg, route intravenous. The procedure, abridged:
(§5)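 6-week-old Jcl:SD rats given 2.5 mg 2-HCl in 1.0 mL saline by tail-vein injection. Tail-vein blood drawn at 15, 30, 45, 60, 120 and 240 min and centrifuged to plasma. Plasma stored at -80°C, mixed with phenol internal standard (62.5 µg/mL final), filtered and quantified by HPLC. Standard curve from peak-area ratio to phenol.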

Data set [35] has as its system Plasma. Put plainly: Adsorption in rhesus monkey plasma assessed as YYA-021 level at 1 mg/ml measured immediately by HPLC analysis. It counts as ADME, cell-free, Macaca mulatta. The procedure, abridged: as §3
The nature of data set [36]: Plasma concentration in Jcl:Sprague-Dawley rat at 14 mg/kg, iv after 45 mins by HPLC analysis. It counts as ADME, organism-based. On the set-up: dose 14 mg/kg, route intravenous. The procedure, abridged: as §5
Data set [37] can be described thus: Plasma concentration in Jcl:Sprague-Dawley rat at 14 mg/kg, iv after 60 mins by HPLC analysis. The data set is classed as ADME, organism-based. More on the design: dose 14 mg/kg, route intravenous. In a few lines:
as §5

Data set [38] is described as follows: Plasma concentration in Jcl:Sprague-Dawley rat at 14 mg/kg, iv after 30 mins by HPLC analysis. It counts as ADME, organism-based. On the set-up: dose 14 mg/kg, route intravenous. The procedure, abridged:
as §5

Data set [39] in a line: Plasma concentration in Jcl:Sprague-Dawley rat at 14 mg/kg, iv after 15 mins by HPLC analysis. It counts as ADME, organism-based. More on the design: dose 14 mg/kg, route intravenous. In a few lines: as §5
Data set [40] concerns Rattus norvegicus. The experiment in a line: Toxicity in Jcl:Sprague-Dawley rat assessed as change in body weight at 5 mg/kg, iv after 2 weeks relative to control. More on the design: dose 5 mg/kg, route intravenous. To be noted: in vivo, 336 h. The data set is classed as organism-based.

Consider `Cc1ccc(NC(=O)C(=O)NC2CC(C)(C)NC(C)(C)C2)cc1`, for which the half-life was 98.4 min in data set [1] and 8.46 min in data set [6]. Moreover, the Vd in [2] came out at 47.1 L; in data set [5] it was 145 mL. In addition, the C0 in data set [3] amounted to 1500 ng/mL; in [4], 17300 ng/mL.
On to `Cc1ccc(NC(=O)C(=O)NC2CC(C)(C)NC(C)(C)C2)cc1.Cl`, for which the Activity was determined as 61 µg/mL in data set [7]; 17.9 µg/mL in data set [8]; 46 µg/mL in data set [9]; 92.4 µg/mL in data set [10]; 67.2 µg/mL in data set [11]; 102 µg/mL in [12]. For the same compound, the Activity in data set [13] came out at 64.2 µg/mL; in [15], 51.2 µg/mL; in data set [17], 68 µg/mL; in data set [18], 105 µg/mL; in data set [19] it was 19.9 µg/mL; in data set [20] it was 102.9 µg/mL. Moreover, the Activity in data set [21] is 74.8 µg/mL; in [22], 113.6 µg/mL; in [23], 71.5 µg/mL; in data set [24], 133.7 µg/mL; in [31], “Toxic”; in data set [32], “Toxic”. The Activity result was “Toxic” in data set [33], 120 µg/mL in data set [35] and “Non-toxic” in data set [40]. Further, in data set [14], the Cp was found to be 149 ng/mL. Besides, the MTD in data set [16] is given as 2.5 mg; in data set [30], 35.3 mg. Besides, the concentration at 24 h in data set [25] was found to be 415 ng/mL. Moreover, the figures for the concentration at 4 h in data set [26] and in data set [34] were 392 ng/mL and 1120 ng/mL, respectively. The concentration at 1 h in data set [27] came to 1260 ng/mL; in data set [37], 620 ng/mL. Besides, in data set [28], the concentration at 2 h turned out to be 1090 ng/mL. Moreover, the concentration at 0.5 h turned out to be 1330 ng/mL in [29] and 2100 ng/mL in data set [38]. Further, in data set [36], the concentration at 0.75 h came out at 1510 ng/mL. In data set [39], the concentration at 0.25 h worked out at 6010 ng/mL.
